Here are results for five compounds from ChEMBL document CHEMBL1122917, “Vinblastin-23-oyl amino acid derivatives: chemistry, physicochemical data, toxicity, and antitumor activities against P388 and L1210 leukemias” (J Med Chem, 1985).

Values joined by “and” are separate entries in the source; they are usually repeats but may differ in a detail not shown here. Equal entries are not always repeated. Where only a bound is given, the exact number is not on record here.

Data set [1] concerns Mus musculus. Kind of data set: Number of survivors on 30th day at dose 40 mg/kg/day in 10 mice implanted with P388 leukemia cell line; 5/10. It is filed as functional.
Data set [2] relates to Mus musculus. The data set can be described thus: Percent increase in life span at dose 60 mg/kg/day in 10 mice implanted with P388 leukemia cell line. It is filed as functional. In short, it runs like this: (§1)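 Female DBA2 mice inoculated iv on day 0 with 10^4 P388 cells; single iv treatment on day 1 with drug as sulfate salt in physiological saline. Survival followed; %ILS from all deaths and survivors as (T/C × 100) − 100, maximal MST 30 days; survivors counted on days 30 and 60. Most experiments confirmed three times.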

The subject of data set [3] is Mus musculus. Kind of data set: Percent increase in life span at dose 65 mg/kg/day in 7 mice implanted with P388 leukemia cell line for 1,8,15 schedule day in Exp-1. The class given is functional.
Data set [4] relates to Mus musculus. Kind of data set: Percent increase in life span of DBA2 mice after inoculation with L1210 leukemia intravenously at a dose of 65 mg/kg per day. It is filed as functional. The following applies: route intravenous. In short, it runs like this: (§2)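 Female DBA2 mice inoculated iv on day 0 with 10^4 L1210 cells; drugs given iv as sulfate salts in physiological saline, mostly once on day 1. %ILS from all deaths and survivors as (T/C × 100) − 100; survivors scored on days 30 and 60.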

The test system of data set [5] is Mus musculus. Kind of data set: Number of survivors on 60th day at dose 60 mg/kg/day in 10 mice implanted with P388 leukemia cell line for 1st scheduled day; 0/9. It is filed as functional.
The test system of data set [6] is Mus musculus. Kind of data set: Number of survivors on 30th day at dose 60 mg/kg/day in 10 mice implanted with P388 leukemia cell line 1,5,9 scheduled days; 9/9. It is filed as functional.
In data set [7] the test system is Mus musculus. Kind of data set: Percent increase in life span at dose 20 mg/kg/day in 10 mice implanted with P388 leukemia cell line. The class given is functional. In short, it runs like this:
as §1

Data set [8] relates to Mus musculus. The data set can be described thus: Number of survivors on 30th day at dose 55 mg/kg/day in 10 mice implanted with P388 leukemia cell line for1,5,9 scheduled days; 2/10. The class given is functional.
The subject of data set [9] is Mus musculus. Kind of data set: Percent increase in life span at dose 50 mg/kg/day in 10 mice implanted with P388 leukemia cell line. The class given is functional. The method in brief: as §1
Data set [10] relates to Mus musculus. The data set can be described thus: Percent increase in life span at dose 65 mg/kg/day in 10 mice implanted with P388 leukemia cell line. The class given is functional. In short, it runs like this:
as §1

The test system of data set [11] is Mus musculus. Kind of data set: Number of survivors of DBA2 mice on 60th day after inoculation with L1210 leukemia cell line intravenously at a dose of 70 mg/kg/day; 0/10. The following applies: route intravenous. It is filed as functional.
In data set [12] the test system is Mus musculus. The data set can be described thus: Percent increase in life span at dose 40 mg/kg/day in 10 mice implanted with P388 leukemia cell line. It is filed as functional. The method in brief: as §1
The test system of data set [13] is Mus musculus. The data set can be described thus: Percent increase in life span of DBA2 mice after inoculation with L1210 leukemia intravenously at a dose of 45 mg/kg per day. The following applies: route intravenous. The class given is functional. The method in brief:
as §2

In data set [14] the test system is Mus musculus. Kind of data set: Percent increase in life span at dose 65 mg/kg/day in 7 mice implanted with P388 leukemia cell line for 1,8,15 schedule day in Exp-2. The class given is functional. In short, it runs like this:
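Female DBA2 mice inoculated iv on day 0 with 10^5 P388 cells; iv dosing of sulfate salts in physiological saline on day 1 only or on days 1, 8 and 15. %ILS from all deaths and survivors as (T/C × 100) − 100, maximal MST 60 days; survivors scored on day 60.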

Data set [15] concerns Mus musculus. Kind of data set: Percent increase in life span at dose 55 mg/kg/day in 7 mice implanted with P388 leukemia cell line for 1,8,15 schedule day. The class given is functional.
Data set [16] concerns Mus musculus. Kind of data set: Percent increase in life span at dose 65 mg/kg/day in 10 mice implanted with P388 leukemia cell line for 1st schedule day. The class given is functional.
In data set [17] the test system is Mus musculus. The data set can be described thus: Number of survivors on 30th day at dose 6 mg/kg/day in 10 mice implanted with P388 leukemia cell line; 1/10. It is filed as functional.
The subject of data set [18] is Mus musculus. The data set can be described thus: Number of survivors on 60th day at dose 6 mg/kg/day in 9 mice implanted with P388 leukemia cell line; 0/10. It is filed as functional.
Data set [19] deals with Mus musculus. The data set can be described thus: Number of survivors on 30th day at dose 7 mg/kg/day in 10 mice implanted with P388 leukemia cell line; 2/10. The class given is functional.
In data set [20] the test system is Mus musculus. The data set can be described thus: Percent increase in life span at dose 10 mg/kg/day in 7 mice implanted with P388 leukemia cell line for 1,8,15 schedule days. It is filed as functional.
Data set [21] deals with Mus musculus. The data set can be described thus: Number of survivors on 30th day at dose 11 mg/kg/day in 10 mice implanted with P388 leukemia cell line; 0/10. It is filed as functional.
For data set [22], the system named is Mus musculus. The data set can be described thus: Number of survivors on 30th day at dose 7 mg/kg/day in 9 mice implanted with P388 leukemia cell line; 1 /9. It is filed as functional.
Data set [23] has as its system Mus musculus. The data set can be described thus: Number of survivors on 30th day at dose 9 mg/kg/day in 10 mice implanted with P388 leukemia cell line; […]. It is filed as functional.
The subject of data set [24] is Mus musculus. The data set can be described thus: Number of survivors on 30th day at dose 3 mg/kg/day in 10 mice implanted with P388 leukemia cell line; 0 /10. The class given is functional.
Data set [25] relates to Mus musculus. The data set can be described thus: Percent increase in life span at dose 4 mg/kg/day in 7 mice implanted with P388 leukemia cell line for 1,8,15 scheduled day from Exp-2. It is filed as functional.
Data set [26] relates to Mus musculus. Kind of data set: Number of survivors on 60th day at dose 0.5 mg/kg/day in 10 mice implanted with P388 leukemia cell line; 0/10. It is filed as functional.
Data set [27] deals with Mus musculus. The data set can be described thus: Number of survivors of DBA2 mice on 60th day after inoculation with L1210 leukemia cell line intraperitoneally at a dose of 2.7 mg/kg/day; 0/10. It is filed as functional. The following applies: route intraperitoneal.
The subject of data set [28] is Mus musculus. Kind of data set: Percent increase in life span at dose 1 mg/kg/day in 10 mice implanted with P388 leukemia cell line. The class given is functional.
The subject of data set [29] is Mus musculus. The data set can be described thus: Number of survivors on 60th day at dose 1 mg/kg/day in 10 mice implanted with P388 leukemia cell line; 0/10. It is filed as functional.
The subject of data set [30] is Mus musculus. Kind of data set: Percent increase in life span of BDF1 mice after inoculation with P388 leukemia cells intraperitoneally at a dose of 0.22 mg/kg per day for 1-9 scheduled days. The following applies: P388, ip.
For data set [31], the system named is Mus musculus. The data set can be described thus: Number of survivors of DBA2 mice on 30th day after inoculation with L1210 leukemia cell line intravenously at a dose of 2 mg/kg/day; 0/10. It is filed as functional. The following applies: route intravenous.
The subject of data set [32] is Mus musculus. The data set can be described thus: Number of survivors of DBA2 mice on 30th day after inoculation with L1210 leukemia cell line intravenously at a dose of 4.5 mg/kg/day; 0/10. It is filed as functional. The following applies: route intravenous.
For data set [33], the system named is Mus musculus. The data set can be described thus: Percent increase in life span of DBA2 mice after inoculation with L1210 leukemia intravenously at a dose of 4.5 mg/kg per day. The class given is functional. The following applies: route intravenous.
Data set [34] is described as follows: Acute iv toxicity against Swiss strain of 100 mice after 8 doses of injection. The following applies: mouse, in vivo. The class given is organism-based.
The subject of data set [35] is Mus musculus. The data set can be described thus: Number of survivors on 30th day at dose 6 mg/kg/day in 10 mice implanted with P388 leukemia cell line; 0/10. It is filed as functional.
The test system of data set [36] is Mus musculus. Kind of data set: Number of survivors on 60th day at dose 3 mg/kg/day in 10 mice implanted with P388 leukemia cell line; 0/9. The class given is functional.
For data set [37], the system named is Mus musculus. The data set can be described thus: Percent increase in life span at dose 2.5 mg/kg/day in 10 mice implanted with P388 leukemia cell line for 1st scheduled day. The class given is functional.
For data set [38], the system named is Mus musculus. The data set can be described thus: Number of survivors on 30th day at dose 8 mg/kg/day in 10 mice implanted with P388 leukemia cell line; 0/10. It is filed as functional.
Data set [39] deals with Mus musculus. Kind of data set: Number of survivors on 30th day at dose 3 mg/kg/day in 9 mice implanted with P388 leukemia cell line; 0/10. It is filed as functional.

As usually defined, the ILS is how much longer treated animals lived than controls. Consider `CCOC(=O)[C@H](Cc1c[nH]c2ccccc12)NC(=O)[C@@]1(O)[C@H](O)[C@]2(CC)C=CCN3CC[C@@]4(c5cc([C@@]6(C(=O)OC)C[C@H]7C[N@](CCc8c6[nH]c6ccccc86)C[C@](O)(CC)C7)c(OC)cc5N(C)[C@@]14C)[C@@H]32`, for which the Survivors in the data set with Mus musculus [1] was found to be 5; in the data set on Mus musculus [5], 0; in the data set with Mus musculus [6] it was 9; in the data set with Mus musculus [8], 2; in the data set on Mus musculus [11], 0. For the same compound, in the data set with Mus musculus [2], the ILS at 60 mg/kg/day is above 178%. Besides, the ILS at 65 mg/kg/day was 88% in the data set with Mus musculus [3], 71% in the data set on Mus musculus [4], above 173% in the data set with Mus musculus [10] and 82% with Mus musculus [16]. Further, the increase in lifespan (ILS) at 20 mg/kg/day in the data set with Mus musculus [7] was determined as 43.9%. This compound came in with an increase in lifespan (ILS) at 50 mg/kg/day in the data set on Mus musculus [9] above 161%. The same compound displayed an ILS at 40 mg/kg/day in the data set with Mus musculus [12] of 58.8%. Also, the increase in lifespan (ILS) at 45 mg/kg/day in the data set on Mus musculus [13] is 92%. For the same compound, the ILS with Mus musculus [14] is 40% and 108%. The same compound had an increase in lifespan (ILS) at 55 mg/kg/day in the data set on Mus musculus [15] of 53%.

`CCOC(=O)[C@@H](NC(=O)[C@@]1(O)[C@H](O)[C@]2(CC)C=CCN3CC[C@@]4(c5cc([C@@]6(C(=O)OC)C[C@H]7C[N@](CCc8c6[nH]c6ccccc86)C[C@](O)(CC)C7)c(OC)cc5N(C)[C@@]14C)[C@@H]32)[C@@H](C)CC`: the Survivors with Mus musculus [17] is 1; with Mus musculus [18], 0; in the data set on Mus musculus [19] it was 2. The same compound returned an ILS at 10 mg/kg/day in the data set on Mus musculus [20] of 41%.

Take `CC[C@]1(O)C[C@@H]2CN(CCc3c([nH]c4ccccc34)[C@@](C(=O)OC)(c3cc4c(cc3OC)N(C)[C@H]3[C@@](O)(C(=O)OC)[C@H](OC(C)=O)[C@]5(CC)C=CCN6CC[C@]43[C@@H]65)C2)C1` [VINBLASTINE]: the Survivors with Mus musculus [21] was found to be 0; with Mus musculus [22], 1; in the data set with Mus musculus [23] it was 1; in the data set with Mus musculus [24] it was 0. This compound also had an ILS at 4 mg/kg/day with Mus musculus [25] of 35%.

`CC[C@]1(O)C[C@H]2CN(CCc3c([nH]c4ccccc34)[C@@](C(=O)OC)(c3cc4c(cc3OC)N(C=O)[C@H]3[C@@](O)(C(=O)OC)[C@H](OC(C)=O)[C@]5(CC)C=CCN6CC[C@]43[C@@H]65)C2)C1` [VINCRISTINE]: the Survivors with Mus musculus [26], in the data set on Mus musculus [27], with Mus musculus [29], in the data set with Mus musculus [31] and in the data set with Mus musculus [32] was 0 each time. Besides, the ILS at 1 mg/kg/day with Mus musculus [28] amounted to 16%. The compound further gave an ILS at 0.22 mg/kg/day in the data set with Mus musculus [30] of 146%. This compound also had an ILS at 4.5 mg/kg/day in the data set on Mus musculus [33] of 20%.

What is called LD50 is the dose at which mortality reaches 50%. A high value points to a less toxic substance. In data set [34], `CC[C@]1(O)C[C@@H]2CN(CCc3c([nH]c4ccccc34)[C@@](C(=O)OC)(c3cc4c(cc3OC)N(C)[C@H]3[C@@](O)(C(N)=O)[C@H](O)[C@]5(CC)C=CCN6CC[C@]43[C@@H]65)C2)C1` [VINDESINE] returned a median lethal dose (LD50) of 13.8 mg/kg. The Survivors in the data set on Mus musculus [35], with Mus musculus [36], in the data set with Mus musculus [38] and with Mus musculus [39] was 0 each time. In the data set with Mus musculus [37], this compound registered an ILS at 2.5 mg/kg/day of 32%.
